High-throughput results deposited in PubChem BioAssay by several laboratories.
Most compounds without a hit are left out; they make up all but 2.9% or so of the library.
SENP7 block: blocks the human protease SENP7 | AID 434973 | inhibition, % at 5 µM | Q9BQF6 | 330,000 compounds, 1.5% hits | recombinant SENP7, Z-RLRGG-aminoluciferin luminescence, 40 min;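 active = inhibition above about 50% at the single test dose, limit read from the data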;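 note: plate controls were DMSO with enzyme for no effect and no enzyme buffer wells for full effect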
SENP1 FRET inh: blocks the human SENP1 SUMO protease catalytic domain | recombinant SENP1 catalytic domain, CyPet-SUMO1-YPet FRET cleavage | inhibition, % at 10 µM | 360,000 compounds, 0.21% hits;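 active = inhibition at least 30% at 10 µM, raw YFP signal under a set limit, fluorescence ratio 0.5 to 1.5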;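 note: 0% = enzyme with DMSO and 100% = no enzyme wells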
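System: Recombinant human SENP1 catalytic domain, His6-tagged | Incubation: Enzyme reaction for 50 min at room temperature, dark | Medium: Tris pH 8 with BME, BSA, NP40 and catalase | Also added: 25 nM SUMO1 FRET substrate | Compound: 10 µM single point, 0.5% DMSO | Measured by: FRET fluorescence in CFP and YFP emission channels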
SENP8 block-1: blocks human SENP8 cleavage of Nedd8 substrate. Q96LD8. recombinant SENP8, Nedd8 substrate fluorescence. inhibition, % at 20 µM. 360,000 compounds, 0.64% hits. AID 602440; in the data active = inhibition mostly above about 40%, no sharp cut-off; inactive = mostly below about 27%
HSP90 inh: inhibitors of HSP90 luciferase refolding in rabbit reticulocyte lysate | luciferase refolding luminescence, 3 h | inhibition, % at 5.6 µM | 290,000 compounds, 0.91% hits | AID 1789;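 active = inhibition above the screen-wide mean plus 3 SD, computed separately per campaign, cut at about 16% in these data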;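 note: 0% = DMSO wells and 100% = 60 µM geldanamycin wells; inhibitors lower the luminescence because luciferase stays unfolded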
SENP8 block-2: blocks the human protease SENP8 | Q96LD8 | purified SENP8, Z-RLRGG-aminoluciferin cleavage, luminescence | inhibition, % at 10 µM | 330,000 compounds, 1.2% hits; in the data active = inhibition above about 50%
SENP6 block: inhibitors of human SENP6 protease. Q9GZR1. 330,000 compounds, 1.8% hits. inhibition, % at 10 µM. Recombinant SENP6 catalytic domain, aminoluciferin luminescence;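 active = inhibition above about 50% at the single tested dose, limit read from the data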;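 note: plate controls were DMSO wells with enzyme for no effect and DMSO wells lacking enzyme for full effect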
HSP90 confirm: confirmation of HSP90 inhibitors; shares compounds with HSP90 inh; rabbit reticulocyte lysate, luciferase refolding luminescence, 3 h; inhibition, % at 5.9 µM; 2,300 compounds, 64% hits; AID 1846; in the data active = inhibition above about 18%;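 note: 0% = vehicle wells and 100% = reference inhibitor wells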
luciferase ctr: firefly luciferase inhibition, HSP90 counter-screen; shares compounds with HSP90 inh; purified native firefly luciferase, luminescence; inhibition, % at 5.9 µM; 2,300 compounds, 48% hits;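 active = inhibition above the mean inhibition of all tested sample wells plus 3 SD, cut at about 10% in these data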;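 note: 0% = DMSO with luciferase and 100% = wells lacking luciferase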
Target sequence (P08659 whole entry, looked up): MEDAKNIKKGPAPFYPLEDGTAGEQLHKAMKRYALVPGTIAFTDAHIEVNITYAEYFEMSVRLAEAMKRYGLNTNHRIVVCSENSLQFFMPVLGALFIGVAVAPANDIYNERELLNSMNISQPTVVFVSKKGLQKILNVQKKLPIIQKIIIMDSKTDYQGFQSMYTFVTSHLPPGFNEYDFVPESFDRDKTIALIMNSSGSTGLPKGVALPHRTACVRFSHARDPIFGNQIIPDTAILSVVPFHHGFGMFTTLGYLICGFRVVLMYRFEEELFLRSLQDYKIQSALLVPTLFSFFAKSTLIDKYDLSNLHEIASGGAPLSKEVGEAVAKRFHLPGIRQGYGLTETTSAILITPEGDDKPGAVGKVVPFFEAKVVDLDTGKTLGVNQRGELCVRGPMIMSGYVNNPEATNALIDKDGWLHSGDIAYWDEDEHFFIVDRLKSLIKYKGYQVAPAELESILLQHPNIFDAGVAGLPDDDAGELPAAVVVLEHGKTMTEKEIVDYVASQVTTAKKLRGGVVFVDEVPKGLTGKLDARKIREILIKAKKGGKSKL
* = called active by the depositor; · = no result given.

SMILES | SENP7 block | SENP1 FRET inh | SENP8 block-1 | HSP90 inh | SENP8 block-2 | SENP6 block | HSP90 confirm | luciferase ctr
CN(C(=O)Nc1cnc2ccccc2c1)c1ccccc1 | -9 | -2 | -21 | 0 | -3 | -6 | · | ·
COc1cccc(N2CCN(C(=O)C3CCN(S(=O)(=O)c4ccc5c(c4)CC(C)N5C(C)=O)CC3)CC2)c1 (stereo not given) | 5 | -1 | 16 | -5 | 0 | 5 | · | ·
Oc1ccc2ccccc2c1/C=N/Nc1ccccc1 | -3 | -27 | -56 | -3 | -11 | -17 | · | ·
COc1ccc2c(c1OC)CN(C)CCc1cc3c(cc1C(O)C2)OCO3 (stereo not given) | 4 | 0 | 19 | 1 | -3 | -1 | · | ·
CC1CCN(C(=O)N2c3ccccc3Sc3ccccc32)CC1 | 4 | 2 | 9 | 19* | 4 | -4 | 8 | 2
C/C(=N\NC(=O)CCCC(=O)O)c1c(-c2ccccc2)c2cc(Cl)ccc2[nH]c1=O | 5 | 0 | 3 | 5 | 1 | -11 | · | ·
CSc1ccc(CN2CCC(n3nccc3NC(=O)c3ccccc3C)CC2)cc1 | -1 | 2 | 1 | -2 | 12 | 13 | · | ·
O=C(NCc1ccccn1)c1ccc(CNS(=O)(=O)c2ccc(F)cc2)cc1 | 2 | 1 | 7 | -5 | 2 | -15 | · | ·
Cc1csc(N/N=C/c2ccccn2)n1 | 83* | 1 | -5 | 48* | 85* | 87* | 53* | 38*
CCCC[n+]1ccn(-c2nc3ccccc3nc2[N-]S(=O)(=O)c2ccccc2)c1 | 5 | -124 | -295 | 1 | -6 | 8 | · | ·
CC(=O)N(Cc1ccc(F)cc1)C1=C(NCCc2ccccc2)C(=O)c2ccccc2C1=O | 30 | -3 | 76* | 48* | 31 | 48 | 12 | -5
O=C(NNS(=O)(=O)c1ccc(F)cc1)C1CC(c2cccnc2)=NO1 (stereo not given) | -6 | 1 | -2 | 21* | -8 | 5 | 3 | 0
COc1cccc(CN2CC(C(=O)NCCc3cn4cccnc4n3)CCC2=O)c1 (stereo not given) | · | -2 | -480 | · | · | · | · | ·
Cc1ccc(NC(=O)CS(=O)CC(=O)NC23CC4CC(CC(C4)C2)C3)cc1 (stereo not given) | 2 | -1 | 12 | -2 | 4 | -9 | · | ·
COC(=O)N1C(=O)[C@](c2ccccc2)(C(C)C)N1C(=O)OC | -5 | 1 | 8 | 31* | 3 | 0 | 3 | -2
Cc1nnc(SCC(=O)Nc2ncc3c(n2)CC(c2ccccc2)CC3=O)s1 (stereo not given) | 1 | 2 | 11 | 35* | -8 | -23 | -3 | -6
Nc1nc(-c2ccco2)c(-c2ccco2)s1 | 10 | 21 | -67 | 20* | 7 | -3 | 0 | -3
COCCNc1c(-c2ccc(OC)c(OC)c2)nc2ccc(Cl)cn12 | 8 | -23 | -391 | 20* | 0 | 14 | -7 | -7
O=c1cc(CSc2nnc(Nc3ccccc3)s2)nc2sccn12 | -9 | 4 | -4 | -1 | -10 | -9 | · | ·
O=C(NCC(=O)N1CCCC1)NN=Cc1ccccc1O | · | -19 | -176 | · | · | · | · | ·
Cc1ccccc1NC1=C/C(=N\S(=O)(=O)c2cccs2)c2ccccc2C1=O | 89* | 4 | 99* | 35* | 90* | 86* | 91* | -2
Cc1ccc2cc(CCNC(=O)c3ccc(S(=O)(=O)N4CCCCC4)cc3)c(=O)[nH]c2c1 | 8 | -2 | -32 | 35* | 2 | -2 | 0 | -4
Cc1nn2c(nc1=O)NNC2(C)C(C)(C)C (stereo not given) | 0 | -2 | 12 | -2 | 9 | -18 | · | ·
COc1ccc(OC)c(-c2cc(C(=O)N/N=C(\C)c3cccnc3)c3ccccc3n2)c1 | 10 | 0 | -72 | 3 | -2 | -24 | · | ·
CC(C)Cc1cc(C(=O)Nc2cc(Cl)ccc2Cl)no1 | -5 | 2 | 4 | 3 | 1 | -17 | · | ·
O=C(/C=C/Nc1ccc(Nc2ccccc2)cc1)c1cccs1 | · | 58 | 16 | 2 | · | · | · | ·
CCOc1ccc(C(Nc2ccc(C)cc2)P2(=O)OCCC(C)O2)cc1 (stereo not given) | 2 | 0 | 17 | 2 | 1 | -12 | · | ·
COc1ccc2cnn(CCOc3ccccc3)c(=O)c2c1OC | 10 | -1 | -36 | 21* | -12 | 7 | 32* | 20*
CCOC(=O)c1cc(CC)sc1/N=C/C1=C(O)CC(C)(C)CC1=O | -3 | -56 | -47 | -5 | -15 | -20 | · | ·
